Results reported in article PMC3785103 (Molecular pharmaceutics, 2013).
Where two headings read alike, the source gives them in different places. [ ]: non-standard residue; d: D form. d2Nal = N[C@H](Cc1ccc2ccccc2c1)C(=O)O; Nle = CCCC[C@H](N)C(=O)O

Assays:
[1] = target: MC5R; conditions: read-out: Ki for MC5R; unlabeled peptide ligands; cited from earlier work
[2] = target: MC1R; conditions: read-out: Ki for MC1R, cited from earlier work
[3] = design: species or system mouse; conditions: mean±s.d. of 10 simulations
[4] = test system: MC5R; assay: Co-injection of MC5R-selective ligand to block kidney uptake of probe; format: in vivo, mouse; conditions: 5 nmol/kg MC1RL-800 co-injected with 1 nmol/kg MC5R-selective ligand, 2 h
In short: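 Female nu/nu mice (6–8 weeks) carried s.c. xenografts: 1 × 10⁶ A375/MC1R cells in the right flank and parental A375 cells in the left. At 500–800 mm³ tumor volume, mice received 5 nmol/kg MC1R ligand–IRDye800CW i.v. (tail vein, in 100 μL sterile saline) co-injected with 1 nmol/kg MC5R-specific ligand. Fluorescence imaging used mean pre-injection tumor signal subtracted from normalized post-injection ROI intensities.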

[5] = test system: A375/MC1R and A375 xenograft tumors; assay: in vivo; conditions: female, nu/nu, mouse, 5 nmol/kg
[6] = in vivo; conditions: female, nu/nu, mouse

Molecule | Ki [1] | Ki ([2]; unlabeled peptide ligands) | Kki, rate of accumulation of ligand in the kidney specific binding compartment [3] | Kko, rate of clearance of ligand from kidney back to the bloodstream [3] | Kni, rate of accumulation in non-specific tissue [3] | Kno, rate of clearance from non-specific tissue [3] | Kto, rate of clearance from tumor specific binding compartment [3] | Kti, rate of probe accumulation in tumor specific binding compartment ([3]; fit to 3 nmol/kg ex vivo data) | Ki ([2]; NIRF dye conjugates) | decrease of A375/MC1R tumor signal [4] | half-life (clearance) in the tumor [5] | half-life ([6]; 5 nmol/kg, half-life (clearance) in the tumor) | half-life ([6]; half-life (clearance) in negative tissue)
H-YV[Nle]GH[d2Nal]R[dF]DRFG-NH2 [reference compound] | 710 pM | 5600 pM | – | – | – | – | – | – | – | – | – | – | –
CC1(C)C(=CC=C2CCCC(C=CC3=[N+](CCCCS(=O)(=O)[O-])c4ccc(S(=O)(=O)O)cc4C3(C)C)=C2Oc2ccc(S(=O)(=O)O)cc2)N(CCCCCC(=O)NCCN2C(=O)CC(SCCC(=O)NCCCC[C@H](NC(=O)CNC(=O)[C@H](Cc3c[nH]c4ccccc34)NC(=O)[C@H](CCCNC(=N)N)NC(=O)[C@@H](Cc3ccccc3)NC(=O)[C@H](Cc3c[nH]cn3)NC(=O)CCCc3ccccc3)C(N)=O)C2=O)c2ccc(S(=O)(=O)O)cc21 (stereo partly drawn) [MC1RL-800, 4-phenylbutyryl-His-DPhe-Arg-Trp-Gly-Lys(Mpr-IRDye800CW)-NH2] | – | – | 1E-2+6.8E-3 (NU.h)^−1 | 0.96 ± 0.14 h⁻¹ | 1.8 ± 0.2 (NU.h)^−1 | 2.3 ± 0.6 h⁻¹ | 26+12 (h)^−1 | 2.7+1.4 (NU.h)^−1 | 400 ± 100 pM | 28% | ~22 h | 22 h | 16 h
4-phenylbutyryl-His-DPhe-Arg-Trp-Gly-Lys(hex-5-ynoyl)-NH2 [unlabeled ligand] | 46000 pM | 240 pM | – | – | – | – | – | – | – | – | – | – | –
